Experimental data published in ChEMBL document CHEMBL2311466, “Synthesis and antibacterial and antifungal evaluation of some chalcone based sulfones and bisulfones” (2013).
In brackets after ≈: the same amount, converted by molar mass.

How the values were obtained:
[1] = test system: Pseudomonas aeruginosa; experiment: Antimicrobial activity against Pseudomonas aeruginosa after 12 to 18 hrs by micro-well dilution method; type: functional
Procedure, shortened: (§1)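 Clinical isolates were tested by broth micro-well dilution per NCCLS, in triplicate. Stocks were 10 mg/ml in DMSO, with a 1 mg/ml working solution in methanol. Two-fold serial dilutions ran across 10 wells. Cultures were grown to log phase in Luria Bertani or nutrient broth for 12-18 h at 37 °C and adjusted by OD600 to 10⁷ cfu per well. MIC is the lowest concentration preventing visible growth. Ampicillin and kanamycin served as reference drugs.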

[2] = test system: Salmonella typhimurium; experiment: Antimicrobial activity against Salmonella typhimurium after 12 to 18 hrs by micro-well dilution method; type: functional, Salmonella enterica subsp. enterica serovar Typhimurium; conditions: Salmonella enterica; procedure, shortened: as §1
[3] = test system: Staphylococcus aureus; experiment: Antimicrobial activity against Staphylococcus aureus after 12 to 18 hrs by micro-well dilution method; type: functional; procedure, shortened: as §1
[4] = test system: Aspergillus niger; experiment: Antifungal activity against Aspergillus niger after 12 to 18 hrs by micro-well dilution method; type: functional
Procedure, shortened: (§2)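 Broth micro-well dilution per NCCLS, in triplicate. Compounds were stocked at 10 mg/ml in DMSO and diluted to a 1 mg/ml working solution in methanol. Two-fold serial dilutions ran across 10 wells of medium. Clinical isolates were subcultured on Sabouraud dextrose agar at 37 °C for 48-72 h. Cultures were grown in yeast/peptone/D-glucose medium for 12-18 h at 37 °C and sized by OD600 to 10⁴ cfu per well. MIC is the lowest concentration with no visible growth. Amphotericin-B and nystatin served as reference drugs.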

[5] = test system: Bacillus subtilis; experiment: Antimicrobial activity against Bacillus subtilis after 12 to 18 hrs by micro-well dilution method; type: functional; procedure, shortened: as §1
[6] = test system: Candida albicans; experiment: Antifungal activity against Candida albicans after 12 to 18 hrs by micro-well dilution method; type: functional; procedure, shortened: as §2
[7] = test system: Aspergillus niger; experiment: Antifungal activity against Aspergillus niger after 12 to 18 hrs by broth microdilution method; type: functional
Procedure, shortened: (§3)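 Clinical isolate from a medical college microbiology department, subcultured on Sabouraud dextrose agar at 37 °C for 48–72 h. Liquid culture was grown in yeast/peptone/D-glucose medium for 12–18 h at 37 °C, then diluted by OD600 to 10⁴ cfu/100 per well. Compounds were made as a 10 mg/ml DMSO stock and a 1 mg/ml methanol working solution. Twofold serial dilutions ran across 10 wells, in triplicate, per NCCLS micro-well dilution. MIC was the lowest concentration with no visible growth.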

[8] = test system: Candida albicans; experiment: Antifungal activity against Candida albicans after 12 to 18 hrs by broth microdilution method; type: functional; procedure, shortened: as §3

Compound: Cc1ccc(C(CC(=O)CC(c2ccc(C)cc2)S(=O)(=O)c2ccccc2)S(=O)(=O)c2ccccc2)cc1 (stereo not drawn)
- MIC [1]: 62.5 µg/mL (≈ 114 µM)
- MIC [2]: 31.2 µg/mL (≈ 57.2 µM)
- MIC [3]: 62.5 µg/mL (≈ 114 µM)
- MIC [4]: 31.2 µg/mL (≈ 57.2 µM)
- MIC [5]: 62.5 µg/mL (≈ 114 µM)
- MIC [6]: 1.95 µg/mL (≈ 3.57 µM)

Compound: O=C(CC(c1ccc(Cl)cc1)S(=O)(=O)c1ccccc1)CC(c1ccc(Cl)cc1)S(=O)(=O)c1ccccc1 (stereo not drawn)
- MIC [1]: 250 µg/mL (≈ 425 µM)
- MIC [2]: 15.6 µg/mL (≈ 26.6 µM)
- MIC [3]: 250 µg/mL (≈ 425 µM)
- MIC [4]: 125 µg/mL (≈ 213 µM)
- MIC [5]: 31.2 µg/mL (≈ 53.2 µM)
- MIC [6]: 1.95 µg/mL (≈ 3.32 µM)

Compound: O=C(CC(c1ccccc1)S(=O)(=O)c1ccccc1)CC(c1ccccc1)S(=O)(=O)c1ccccc1 (stereo not drawn)
- MIC [1]: 62.5 µg/mL (≈ 121 µM)
- MIC [2]: 250 µg/mL (≈ 482 µM)
- MIC [3]: 62.5 µg/mL (≈ 121 µM)
- MIC [4]: 125 µg/mL (≈ 241 µM)
- MIC [5]: 125 µg/mL (≈ 241 µM)
- MIC [6]: 250 µg/mL (≈ 482 µM)

Compound: NYSTATIN
- MIC [7]: 7.81 µg/mL
- MIC [8]: 7.81 µg/mL

Compound: CC1(C)S[C@@H]2[C@H](NC(=O)[C@H](N)c3ccccc3)C(=O)N2[C@H]1C(=O)O [AMPICILLIN]
- MIC [1]: 125 µg/mL (≈ 358 µM)
- MIC [2]: 125 µg/mL (≈ 358 µM)
- MIC [3]: 500 µg/mL (≈ 1430 µM)
- MIC [5]: 250 µg/mL (≈ 715 µM)

Compound: COc1ccc(C(CC(=O)c2ccc(Br)cc2)S(=O)(=O)c2ccccc2)cc1OC (stereo not drawn)
- MIC [1]: 62.5 µg/mL (≈ 128 µM)
- MIC [2]: 1.95 µg/mL (≈ 3.98 µM)
- MIC [3]: 62.5 µg/mL (≈ 128 µM)
- MIC [4]: 15.6 µg/mL (≈ 31.9 µM)
- MIC [5]: 62.5 µg/mL (≈ 128 µM)
- MIC [6]: 15.6 µg/mL (≈ 31.9 µM)

Compound: O=C(CC(c1cccc([N+](=O)[O-])c1)S(=O)(=O)c1ccccc1)c1ccc(Cl)cc1 (stereo not drawn)
- MIC [1]: 62.5 µg/mL (≈ 145 µM)
- MIC [2]: 62.5 µg/mL (≈ 145 µM)
- MIC [3]: 125 µg/mL (≈ 291 µM)
- MIC [4]: 62.5 µg/mL (≈ 145 µM)
- MIC [5]: 62.5 µg/mL (≈ 145 µM)
- MIC [6]: 1.95 µg/mL (≈ 4.54 µM)

Compound: COc1ccc(C(CC(=O)CC(c2ccc(OC)cc2)S(=O)(=O)c2ccccc2)S(=O)(=O)c2ccccc2)cc1 (stereo not drawn)
- MIC [1]: 125 µg/mL (≈ 216 µM)
- MIC [2]: 62.5 µg/mL (≈ 108 µM)
- MIC [3]: 250 µg/mL (≈ 432 µM)
- MIC [4]: 125 µg/mL (≈ 216 µM)
- MIC [5]: 31.2 µg/mL (≈ 54 µM)
- MIC [6]: 125 µg/mL (≈ 216 µM)

Compound: O=C(CC(c1ccccc1)S(=O)(=O)c1ccccc1)c1ccccc1 (stereo not drawn)
- MIC [1]: 125 µg/mL (≈ 357 µM)
- MIC [2]: 1.95 µg/mL (≈ 5.56 µM)
- MIC [3]: 62.5 µg/mL (≈ 178 µM)
- MIC [4]: 7.81 µg/mL (≈ 22.3 µM)
- MIC [5]: 31.2 µg/mL (≈ 89.2 µM)
- MIC [6]: 3.9 µg/mL (≈ 11.1 µM)

Compound: O=C(CC(c1ccccc1)S(=O)(=O)c1ccccc1)c1ccc(Br)cc1 (stereo not drawn)
- MIC [1]: 62.5 µg/mL (≈ 146 µM)
- MIC [2]: 250 µg/mL (≈ 582 µM)
- MIC [3]: 125 µg/mL (≈ 291 µM)
- MIC [4]: 62.5 µg/mL (≈ 146 µM)
- MIC [5]: 62.5 µg/mL (≈ 146 µM)
- MIC [6]: 125 µg/mL (≈ 291 µM)

Compound: COc1cc(C(CC(=O)c2ccc(Br)cc2)S(=O)(=O)c2ccccc2)cc(OC)c1OC (stereo not drawn)
- MIC [1]: 125 µg/mL (≈ 241 µM)
- MIC [2]: 1.95 µg/mL (≈ 3.75 µM)
- MIC [3]: 125 µg/mL (≈ 241 µM)
- MIC [4]: 7.81 µg/mL (≈ 15 µM)
- MIC [5]: 31.2 µg/mL (≈ 60.2 µM)
- MIC [6]: 3.9 µg/mL (≈ 7.51 µM)

Compound: C[C@@H]1[C@H](O)[C@@H](C)/C=C/C=C/C=C/C=C/C=C/C=C/C=C/[C@H](O[C@@H]2O[C@H](C)[C@@H](O)[C@H](N)[C@@H]2O)C[C@@H]2O[C@](O)(C[C@@H](O)C[C@@H](O)[C@H](O)CC[C@@H](O)C[C@@H](O)CC(=O)O[C@H]1C)C[C@H](O)[C@H]2C(=O)O [AMPHOTERICIN B]
- MIC [7]: 500 µg/mL (≈ 541 µM)
- MIC [8]: 15.6 µg/mL (≈ 16.9 µM)

Compound: O=C(CC(c1ccc(Cl)cc1)S(=O)(=O)c1ccccc1)c1ccc(Cl)cc1 (stereo not drawn)
- MIC [1]: 125 µg/mL (≈ 298 µM)
- MIC [2]: 125 µg/mL (≈ 298 µM)
- MIC [3]: 250 µg/mL (≈ 596 µM)
- MIC [4]: 15.6 µg/mL (≈ 37.2 µM)
- MIC [5]: 15.6 µg/mL (≈ 37.2 µM)
- MIC [6]: 31.2 µg/mL (≈ 74.5 µM)

Compound: O=C(CC(c1ccc(Cl)cc1)S(=O)(=O)c1ccccc1)c1ccccc1 (stereo not drawn)
- MIC [1]: 62.5 µg/mL (≈ 162 µM)
- MIC [2]: 125 µg/mL (≈ 325 µM)
- MIC [3]: 125 µg/mL (≈ 325 µM)
- MIC [4]: 125 µg/mL (≈ 325 µM)
- MIC [5]: 62.5 µg/mL (≈ 162 µM)
- MIC [6]: 1.95 µg/mL (≈ 5.07 µM)

Compound: NC[C@H]1O[C@H](O[C@H]2[C@H](O)[C@@H](O[C@H]3O[C@H](CO)[C@@H](O)[C@H](N)[C@H]3O)[C@H](N)C[C@@H]2N)[C@H](O)[C@@H](O)[C@@H]1O [KANAMYCIN]
- MIC [1]: 250 µg/mL (≈ 516 µM)
- MIC [2]: 15.6 µg/mL (≈ 32.2 µM)
- MIC [3]: 500 µg/mL (≈ 1030 µM)
- MIC [5]: 7.81 µg/mL (≈ 16.1 µM)
